pIC50: −log10 of the molar value. Active and inactive are the calls of the source. The rule behind the calls is not given here. *1 amine or outer side, *2 acyl side, *3 side chain or, on linkers, in order; H or OH if unused. Where a SMILES comes first, the peptide text is derived from it. The star is where a group is joined. NH(CH2)3O(βDGlc) = OC[C@H]1O[C@@H](OCCCN*)[C@H](O)[C@@H](O)[C@@H]1O; Glutaryl = O=C(CCCC(=O)[*:2])[*:1]
Key:
A549 [1] = experiment: Induction of apoptosis in human A549 cells assessed as necrotic cells at 8 uM measured after 4 hrs by Annexin V-FITC/propidium iodide staining-based flow cytometry (reference value: 0.51%); assay type: functional
Summary of the method: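 A549 cells grown 24 h, trypsinized, then resuspended in medium with 8 µM peptide for 4 h at 37 °C. Cells washed with cold PBS, stained with Annexin V-FITC/PI, and analysed by flow cytometry.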

A549 [2] = experiment: Induction of mitochondrial membrane disruption in human A549 cells assessed as increase in cytochrome C level in cytoplasm at 15 uM measured after 24 hrs by immunofluorescence assay; assay type: functional, cell-based
Summary of the method: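 A549 cells given 15 µM peptide for 24 h, permeabilized 2 min with 0.5% Triton X-100 and blocked 30 min in 10% sheep serum/PBS. Anti-CytC (1:100) applied 2 h at RT, then fluorescent goat anti-mouse secondary (1:200) for 1 h. Confocal imaging; untreated cells served as control.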

[3] = Toxicity in Balb/c nu/nu mouse xenografted with human A549 cells expressing luciferase gene assessed as change in body weight at 9 mg/kg, ip administered every 2 days for seven times measured on day 14; assay type: organism-based; details: in vivo, 48 h
Summary of the method: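 Male BALB/c nu/nu mice, 4–6 weeks old, carrying subcutaneous A549-luciferase tumours (right back, cells in sterile PBS), dosed at a tumour size of 100–200 mm³; five per group, PBS controls. Two regimens: 9 mg/kg i.p. (200 µL) every other day ×7, ended day 14; or 3 mg/kg intratumoral (100 µL) every 3 days ×4, ended day 12. Body weight was monitored throughout.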

A549 [4] = experiment: Induction of apoptosis in human A549 cells assessed as appearance of surface bubbling at 15 uM measured after 24 hrs by scanning electron microscopic analysis; assay type: functional, cell-based
[5] = Drug uptake in spleen of Balb/c nu/nu mouse xenografted with human A549 cells expressing luciferase gene at 9 mg/kg, ip measured after 6 hrs by fluorescence assay; assay type: ADME, organism-based; details: in vivo
[6] = target: T1, Solute carrier family 2, facilitated glucose transporter member 1 (Homo sapiens) (UniProt P11166); experiment: Binding affinity to GLUT1 in human A549 cells assessed as cytotoxicity by measuring increase in LDH release at 25 uM measured after 2 hrs; assay type: cell-based
T1 sequence (whole entry): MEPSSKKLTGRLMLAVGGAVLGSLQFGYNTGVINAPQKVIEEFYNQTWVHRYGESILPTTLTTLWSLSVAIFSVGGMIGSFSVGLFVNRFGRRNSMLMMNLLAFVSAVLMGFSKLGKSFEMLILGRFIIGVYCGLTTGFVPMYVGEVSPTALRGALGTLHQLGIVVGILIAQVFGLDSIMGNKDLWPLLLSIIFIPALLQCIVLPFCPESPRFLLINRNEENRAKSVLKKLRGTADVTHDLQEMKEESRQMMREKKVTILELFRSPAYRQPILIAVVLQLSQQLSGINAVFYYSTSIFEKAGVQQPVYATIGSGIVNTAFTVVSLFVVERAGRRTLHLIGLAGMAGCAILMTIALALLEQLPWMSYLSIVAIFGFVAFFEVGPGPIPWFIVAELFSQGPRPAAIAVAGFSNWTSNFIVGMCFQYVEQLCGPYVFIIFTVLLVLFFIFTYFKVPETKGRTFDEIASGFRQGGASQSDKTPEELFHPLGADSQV
Summary of the method: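 A549 cells at 2×10^3/well, allowed to adhere overnight, then exposed to peptide over a concentration series for 2 h. LDH release measured with a kit, absorbance at 490 nm. 1% Triton X-100 taken as 100% release; n=3.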

A549 [7] = experiment: Antitumor activity against human A549 cells expressing luciferase gene xenografted in Balb/c nu/nu mouse assessed as reduction in tumor volume at 3 mg/kg administered intratumorally every 3 days for four times measured on day 12 by bioluminescent imaging analysis; assay type: functional, organism-based
Summary of the method: (§1)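 Male BALB/c nu/nu mice, 4-6 weeks old, with subcutaneous A549-luciferase xenografts. Treatment began when tumors reached 100-200 mm³, five per group. Peptide was injected intratumorally at 3 mg/kg in 100 µL every 3 days for 4 doses; 100 µL PBS was the control. Bioluminescent imaging on day 12, with tumor size and body weight monitored.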

A549 [8] = experiment: Induction of morphological changes in 3D spheroids of human A549 cells assessed as cell shrinkage at 30 uM treated every 2 days for 6 days measured every 3 days during compound dosing by microscopic analysis; assay type: functional, cell-based
Summary of the method: (§2)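 A549 3D spheroids, one per well, in 10% medium with peptide at 30 µM final. Dosed at day 0, then re-added at days 2 and 4, for 6 days total. Spheroids washed thrice, then imaged and sized at days 0, 3 and 6. Viability read by CCK-8.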

A549 [9] = experiment: Induction of apoptosis in human A549 cells assessed as increase in caspase-3 activity at 15 uM measured after 24 hrs by Ac-DEVD-pNA substrate based assay relative to control; assay type: functional
Summary of the method: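 A549 cells treated 24 h with 15 µM peptide, or medium as control. Cells lysed, and supernatant incubated with Ac-DEVD-pNA (2 mM). Absorbance read at 405 nm; activity ratio expressed against blank control, n=3.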

A549 [10] = experiment: Induction of morphological changes in 3D spheroids of human A549 cells assessed as dissociation of 3D structure at 30 uM treated every 2 days for 6 days measured every 3 days during compound dosing by microscopic analysis; assay type: functional, cell-based; summary of the method: as §2
A549 [11] = experiment: Induction of morphological changes in 3D spheroids of human A549 cells assessed as reduction in spheroid volume at 30 uM treated every 2 days for 6 days measured every 3 days during compound dosing by microscopic analysis; assay type: functional, cell-based; summary of the method: as §2
A549 [12] = experiment: Induction of apoptosis in human A549 cells assessed as appearance of apoptotic bodies at 15 uM measured after 24 hrs by scanning electron microscopic analysis; assay type: functional, cell-based
A549 [13] = experiment: Antitumor activity against human A549 cells expressing luciferase gene xenografted in Balb/c nu/nu mouse assessed as tumor growth inhibition at 3 mg/kg administered intratumorally every 3 days for four times measured on day 12 by bioluminescent imaging analysis; assay type: functional, organism-based; summary of the method: as §1
[14] = Drug uptake in liver of Balb/c nu/nu mouse xenografted with human A549 cells expressing luciferase gene at 9 mg/kg, ip measured after 6 hrs by fluorescence assay; assay type: ADME, organism-based; details: in vivo
[15] = Drug uptake in heart of Balb/c nu/nu mouse xenografted with human A549 cells expressing luciferase gene at 3 mg/kg administered intratumorally measured after 6 hrs by fluorescence assay; assay type: ADME, organism-based; details: in vivo, other
[16] = target: T1, Solute carrier family 2, facilitated glucose transporter member 1 (Homo sapiens); experiment: Binding affinity to GLUT1 in human A549 cells assessed as cytotoxicity by measuring reduction in cell viability at 15 uM by trypan blue staining-based assay
Summary of the method: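 A549 cells stained with trypan blue after peptide treatment at 15 µM. Dead cells appear blue and live cells unstained; live cells were counted.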

HEK-293T = experiment: Cytotoxicity against HEK293T cells assessed as reduction in cell viability measured after 24 hrs by CCK8 assay; assay type: cell-based, Homo sapiens; details: Homo sapiens, HEK-293T
Summary of the method: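 Cells (A549, H460, H1437, PC-3, HGC-27, MDA-MB-231, HEK-293T, L-02) seeded at about 2×10^3/well and grown overnight. Treated 24 h with a peptide concentration series in serum-free medium. Viability by CCK-8; IC50 taken as 50% inhibition versus untreated cells. Average of three experiments, each in triplicate.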

[17] = Drug uptake in spleen of Balb/c nu/nu mouse xenografted with human A549 cells expressing luciferase gene at 3 mg/kg administered intratumorally measured after 6 hrs by fluorescence assay; assay type: ADME, organism-based; details: in vivo, other

Compound: CC[C@H](C)[C@H](NC(=O)[C@H](Cc1ccccc1)NC(=O)[C@H](CCCNC(=N)N)NC(=O)[C@H](C)NC(=O)[C@@H](NC(=O)[C@H](CO)NC(=O)[C@H](CCCNC(=N)N)NC(=O)[C@H](CCSC)NC(=O)[C@H](C)NC(=O)[C@H](CCCNC(=N)N)NC(=O)[C@H](Cc1ccccc1)NC(=O)[C@H](Cc1c[nH]c2ccccc12)NC(=O)CNC(=O)[C@@H](N)CCCNC(=N)N)[C@@H](C)CC)C(=O)N[C@@H](C)C(=O)N[C@@H](CCCNC(=N)N)C(=O)N[C@@H](CCC(=O)O)C(=O)N[C@@H](CCCNC(=N)N)C(=O)N[C@@H](CC(C)C)C(=O)N[C@@H](CCCNC(=N)N)C(=O)N[C@@H](CCC(=O)O)C(=O)N[C@@H](Cc1cnc[nH]1)C(=O)N[C@@H](CC(C)C)C(=O)O (H-RGWFRAMRSIARFIARERLREHL-OH)
- Activity (A549 [1]): 0.75%
- Activity (A549 [2]): Active
- Activity [3]: Non-Toxic
- Activity (A549 [4]): Active
- Drug uptake [5]: Active
- Activity [6]: Active
- Activity (A549 [7]): Active
- Activity (A549 [8]): Active
- fold change (FC) (A549 [9]): 1.5
- Activity (A549 [10]): Active
- Activity (A549 [11]): Active
- Activity (A549 [12]): Active
- TGI (A549 [13]): Active
- Drug uptake [14]: Active
- Drug uptake [15]: Active
- Activity [16]: Active
- pIC50 (HEK-293T): 4.59
- Drug uptake [17]: Active

Compound: CC[C@H](C)[C@H](NC(=O)[C@H](Cc1ccccc1)NC(=O)[C@H](CCCNC(=N)N)NC(=O)[C@H](C)NC(=O)[C@@H](NC(=O)[C@H](CO)NC(=O)[C@H](CCCNC(=N)N)NC(=O)[C@H](CCSC)NC(=O)[C@H](C)NC(=O)[C@H](CCCNC(=N)N)NC(=O)[C@H](Cc1ccccc1)NC(=O)[C@H](Cc1c[nH]c2ccccc12)NC(=O)CNC(=O)[C@H](CCCNC(=N)N)NC(=O)CCCC(=O)NCCCO[C@@H]1O[C@H](CO)[C@@H](O)[C@H](O)[C@H]1O)[C@@H](C)CC)C(=O)N[C@@H](C)C(=O)N[C@@H](CCCNC(=N)N)C(=O)N[C@@H](CCC(=O)O)C(=O)N[C@@H](CCCNC(=N)N)C(=O)N[C@@H](CC(C)C)C(=O)N[C@@H](CCCNC(=N)N)C(=O)N[C@@H](CCC(=O)O)C(=O)N[C@@H](Cc1cnc[nH]1)C(=O)N[C@@H](CC(C)C)C(=O)O ({NH(CH2)3O(βDGlc)-Glutaryl}-RGWFRAMRSIARFIARERLREHL-OH)
- Activity (A549 [1]): 0.57%
- Activity (A549 [2]): Active
- Activity [3]: Non-Toxic
- Activity (A549 [4]): Active
- Drug uptake [5]: Active
- Activity [6]: Active
- Activity (A549 [7]): Active
- Activity (A549 [8]): Active
- fold change (FC) (A549 [9]): 1.5
- Activity (A549 [10]): Active
- Activity (A549 [11]): Active
- Activity (A549 [12]): Active
- TGI (A549 [13]): Active
- Drug uptake [14]: Active
- Drug uptake [15]: Active
- Activity [16]: Active
- pIC50 (HEK-293T): 4.43
- Drug uptake [17]: Active

Reference: ChEMBL document CHEMBL4334452, “Monosaccharide Analogues of Anticancer Peptide R-Lycosin-I: Role of Monosaccharide Conjugation in Complexation and the Potential of Lung Cancer Targeting and Therapy” (J Med Chem, 2019)
